Key:
Type in all cases: functional
COLO 205 = test: Growth inhibition of human COLO205 cells after 48 hrs by sulforhodamine B assay; conditions: COLO 205, 48 h
Outline: (§1)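 NCI 60-cell-line main test over a five-log dose range. GI50 is the molar concentration giving half-growth inhibition, reported as log molar. Subpanel values are median GI50 across that subpanel's lines. Where 50% inhibition was not reached within the tested interval, the highest tested concentration was used.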

MCF7 [1] = test: Growth inhibition of human MCF7 cells after 48 hrs by sulforhodamine B assay; conditions: MCF7, 48 h; outline: as §1
MDA-N = test: Growth inhibition of human MDA-N cells after 48 hrs by sulforhodamine B assay; outline: as §1
MDA-MB-435 = test: Growth inhibition of human MDA-MB-435 cells after 48 hrs by sulforhodamine B assay; conditions: MDA-MB-435, 48 h; outline: as §1
M14 = test: Growth inhibition of human M14 cells after 48 hrs by sulforhodamine B assay; conditions: M14, 48 h; outline: as §1
SF-268 [2] = test: Growth inhibition of human SF268 cells assessed as cell growth at 100 uM after 48 hrs by sulforhodamine B assay relative to control; conditions: SF-268, 48 h, read-out: Activity
Outline: (§2)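 One-dose pre-test on MCF7, NCI-H460 and SF-268. Cells were inoculated and pre-incubated on a microtiter plate, then given a single 10^-4 M dose and incubated 48 h. Growth was read spectrophotometrically and expressed as percent of untreated control cells; negative values indicate cell kill.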

UO-31 = test: Growth inhibition of human UO31 cells after 48 hrs by sulforhodamine B assay; conditions: UO-31, 48 h
Outline: (§3)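 NCI 60-cell-line main screen across nine tumor types, with five log dose range per compound. GI50 is the molar concentration giving half growth inhibition, reported as the log of the molar concentration that inhibits 50% net cell growth.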

SK-MEL-5 = test: Growth inhibition of human SK-MEL-5 cells after 48 hrs by sulforhodamine B assay; conditions: SK-MEL-5, 48 h; outline: as §1
K562 = test: Growth inhibition of human K562 cells after 48 hrs by sulforhodamine B assay; conditions: K562, 48 h; outline: as §1
NCI-H522 = test: Growth inhibition of human NCI-H522 cells after 48 hrs by sulforhodamine B assay; conditions: NCI-H522, 48 h; outline: as §1
RXF 393 = test: Growth inhibition of human RXF393 cells after 48 hrs by sulforhodamine B assay; conditions: RXF 393, 48 h; outline: as §1
[3] = Growth inhibition of human breast cancer cell after 48 hrs by sulforhodamine B assay; conditions: Cancer cell lines
Outline: (§4)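 Subpanel median growth inhibitory concentration: the average sensitivity of each tumor-type subpanel of the NCI 60-cell-line panel, derived from per-cell-line GI50 values. GI50 values came from a five log dose range and are expressed as log molar concentration for 50% net growth inhibition.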

[4] = Growth inhibition of human prostate cancer cell after 48 hrs by sulforhodamine B assay; conditions: Cancer cell lines; outline: as §4
HOP-92 = test: Growth inhibition of human HOP92 cells after 48 hrs by sulforhodamine B assay; conditions: HOP-92, 48 h; outline: as §1
BT-549 = test: Growth inhibition of human BT549 cells after 48 hrs by sulforhodamine B assay; conditions: BT-549, 48 h; outline: as §1
SNB-19 = test: Growth inhibition of human SNB19 cells after 48 hrs by sulforhodamine B assay; conditions: SNB-19, 48 h; outline: as §3
SK-MEL-2 = test: Growth inhibition of human SK-MEL-2 cells after 48 hrs by sulforhodamine B assay; conditions: SK-MEL-2, 48 h; outline: as §1
SF-539 = test: Growth inhibition of human SF539 cells after 48 hrs by sulforhodamine B assay; conditions: SF-539, 48 h; outline: as §1
A498 = test: Growth inhibition of human A498 cells after 48 hrs by sulforhodamine B assay; conditions: A498, 48 h; outline: as §1
TK-10 = test: Growth inhibition of human TK10 cells after 48 hrs by sulforhodamine B assay; conditions: TK-10, 48 h; outline: as §3
SK-MEL-28 = test: Growth inhibition of human SK-MEL-28 cells after 48 hrs by sulforhodamine B assay; conditions: SK-MEL-28, 48 h; outline: as §1
[5] = Growth inhibition of human renal cancer cell after 48 hrs by sulforhodamine B assay; conditions: Cancer cell lines; outline: as §4
HCT-116 = test: Growth inhibition of human HCT116 cells after 48 hrs by sulforhodamine B assay; conditions: HCT-116, 48 h; outline: as §1
CAKI-1 = test: Growth inhibition of human Caki1 cells after 48 hrs by sulforhodamine B assay; conditions: CAKI-1, 48 h; outline: as §1
[6] = Growth inhibition of human ovarian cancer cell after 48 hrs by sulforhodamine B assay; conditions: Cancer cell lines; outline: as §4
786-0 = test: Growth inhibition of human 786-0 cells after 48 hrs by sulforhodamine B assay; conditions: 786-0, 48 h; outline: as §1
Malme-3M = test: Growth inhibition of human MALME-3M cells after 48 hrs by sulforhodamine B assay; outline: as §1
MCF7 [7] = test: Growth inhibition of human MCF7 cells assessed as cell growth at 100 uM after 48 hrs by sulforhodamine B assay relative to control; conditions: MCF7, 48 h, read-out: Activity; outline: as §2
OVCAR-5 = test: Growth inhibition of human OVCAR5 cells after 48 hrs by sulforhodamine B assay; conditions: OVCAR-5, 48 h; outline: as §1
HOP-62 = test: Growth inhibition of human HOP62 cells after 48 hrs by sulforhodamine B assay; conditions: HOP-62, 48 h; outline: as §1
HL-60(TB) = test: Growth inhibition of human HL-60(TB) cells after 48 hrs by sulforhodamine B assay; conditions: HL-60, 48 h
Outline: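 NCI 60-cell-line panel run over a five-log dose range. GI50 is reported as the log of the molar concentration giving 50% net cell-growth inhibition, from dose-response against untreated controls. Where that effect was not reached within the concentration interval, the highest tested concentration was used in the calculation.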

ACHN = test: Growth inhibition of human ACHN cells after 48 hrs by sulforhodamine B assay; outline: as §1
UACC-257 = test: Growth inhibition of human UACC257 cells after 48 hrs by sulforhodamine B assay; conditions: UACC-257, 48 h; outline: as §3
[8] = Growth inhibition of human melanoma cell after 48 hrs by sulforhodamine B assay; outline: as §4
PC-3 = test: Growth inhibition of human PC3 cells after 48 hrs by sulforhodamine B assay; conditions: PC-3, 48 h; outline: as §1
HT-29 = test: Growth inhibition of human HT-29 cells after 48 hrs by sulforhodamine B assay; conditions: HT-29, 48 h; outline: as §1
OVCAR-3 = test: Growth inhibition of human OVCAR-3 cells after 48 hrs by sulforhodamine B assay; conditions: OVCAR-3, 48 h; outline: as §1
NCI-H460 = test: Growth inhibition of human NCI-H460 cells after 48 hrs by sulforhodamine B assay; conditions: NCI-H460, 48 h; outline: as §1
HCC 2998 = test: Growth inhibition of human HCC2998 cells after 48 hrs by sulforhodamine B assay; conditions: HCC 2998, 48 h; outline: as §1
OVCAR-4 = test: Growth inhibition of human OVCAR4 cells after 48 hrs by sulforhodamine B assay; conditions: OVCAR-4, 48 h; outline: as §1
[9] = Growth inhibition of human colon cancer cell after 48 hrs by sulforhodamine B assay; conditions: Cancer cell lines; outline: as §4
SF-268 [10] = test: Growth inhibition of human SF268 cells after 48 hrs by sulforhodamine B assay; conditions: SF-268, 48 h; outline: as §1
SN12C = test: Growth inhibition of human SN12C cells after 48 hrs by sulforhodamine B assay; outline: as §3

CC(NC(=O)Nc1cc(Cl)ccc1Cl)(C(F)(F)F)C(F)(F)F
GI50 (COLO 205): 4.17 µM
GI50 (MCF7 [1]): 11.7 µM
GI50 (MDA-N): > 100 µM
GI50 (MDA-MB-435): > 100 µM
GI50 (M14): > 100 µM
growth at 100 µM (SF-268 [2]): 50%
GI50 (UO-31): 2.4 µM
GI50 (SK-MEL-5): 25.1 µM
GI50 (K562): 5.89 µM
GI50 (NCI-H522): 3.09 µM
GI50 (RXF 393): 77.6 µM
GI50 [3]: 61.7 µM
GI50 [4]: 5.75 µM
GI50 (HOP-92): 6.92 µM
GI50 (BT-549): > 100 µM
GI50 (SNB-19): > 100 µM
GI50 (SK-MEL-2): 12.3 µM
GI50 (SF-539): 30.2 µM
GI50 (A498): > 100 µM
GI50 (TK-10): 19.5 µM
GI50 (SK-MEL-28): > 100 µM
GI50 [5]: 15.1 µM
GI50 (HCT-116): 4.9 µM
GI50 (CAKI-1): 19.1 µM
GI50 [6]: 24 µM
GI50 (786-0): 9.77 µM
GI50 (Malme-3M): 17.8 µM
growth at 100 µM (MCF7 [7]): 34%
GI50 (OVCAR-5): > 100 µM
GI50 (HOP-62): 63.1 µM
GI50 (HL-60(TB)): 17.4 µM
GI50 (ACHN): 5.13 µM
GI50 (UACC-257): 75.9 µM
GI50 [8]: 36.3 µM
GI50 (PC-3): 3.47 µM
GI50 (HT-29): 3.72 µM
GI50 (OVCAR-3): 4.17 µM
GI50 (NCI-H460): 5.75 µM
GI50 (HCC 2998): 3.8 µM
GI50 (OVCAR-4): 10.7 µM
GI50 [9]: 7.08 µM
GI50 (SF-268 [10]): 72.4 µM
GI50 (SN12C): 8.71 µM

CCC(NC(=O)Nc1cc(Cl)ccc1Cl)(C(F)(F)F)C(F)(F)F
GI50 (COLO 205): 1.82 µM
GI50 (MCF7 [1]): 7.24 µM
GI50 (MDA-N): 4.17 µM
GI50 (MDA-MB-435): 5.13 µM
GI50 (M14): 5.13 µM
growth at 100 µM (SF-268 [2]): -99%
GI50 (UO-31): 2.63 µM
GI50 (SK-MEL-5): 6.61 µM
GI50 (K562): 3.55 µM
GI50 (NCI-H522): 2.82 µM
GI50 (RXF 393): 10 µM
GI50 [3]: 5.5 µM
GI50 [4]: 3.16 µM
GI50 (HOP-92): 4.68 µM
GI50 (BT-549): 10.5 µM
GI50 (SNB-19): 4.68 µM
GI50 (SK-MEL-2): 2.19 µM
GI50 (SF-539): 9.55 µM
GI50 (A498): 4.17 µM
GI50 (TK-10): 2.24 µM
GI50 (SK-MEL-28): 12 µM
GI50 [5]: 3.89 µM
GI50 (HCT-116): 3.24 µM
GI50 (CAKI-1): 4.57 µM
GI50 [6]: 5.5 µM
GI50 (786-0): 4.37 µM
GI50 (Malme-3M): 8.13 µM
growth at 100 µM (MCF7 [7]): -89%
GI50 (OVCAR-5): 4.79 µM
GI50 (HOP-62): 10.7 µM
GI50 (HL-60(TB)): 4.17 µM
GI50 (ACHN): 3.89 µM
GI50 (UACC-257): 4.79 µM
GI50 [8]: 5.25 µM
GI50 (PC-3): 2.19 µM
GI50 (HT-29): 3.31 µM
GI50 (OVCAR-3): 3.09 µM
GI50 (NCI-H460): 2.19 µM
GI50 (HCC 2998): 1.15 µM
GI50 (OVCAR-4): 5.62 µM
GI50 [9]: 4.68 µM
GI50 (SF-268 [10]): 4.79 µM
GI50 (SN12C): 2.82 µM
